{"data": "Measurements collected from several papers", "target": "cAMP-dependent protein kinase catalytic subunit beta (PRKACB, Homo sapiens, UniProt P22694)", "method": "competition with immobilised ligand", "note": "Compare with care: the assays were run in different laboratories."}
{"SMILES": "COc1ccc2c(O[C@@H]3C[C@H]4C(=O)N[C@]5(C(=O)O)CC5/C=C\\CCCCC[C@H](NC(=O)OC5CCCC5)C(=O)N4C3)cc(-c3csc(NC(=O)C(C)C)n3)nc2c1C (some centres unmarked)", "read-out": "cell-free assay", "concentration": "1 µM", "remaining binding [%]": 100}
{"SMILES": "N[C@H]1CCN(c2nccc(-c3cnn4ncccc34)n2)C1", "read-out": "binding", "concentration": "1 µM", "remaining binding [%]": 83}
{"SMILES": "C=CC(=O)N1CCC(C(=O)NCC(=O)N2CCN(c3nc(-c4cnc(N)nc4C(F)F)nc(N4CCOCC4)n3)CC2)CC1", "read-out": "binding", "concentration": "1 µM", "remaining binding [%]": 90}
{"SMILES": "COc1ccnn2ncc(-c3ccnc(N(C)C)n3)c12", "read-out": "binding", "concentration": "1 µM", "remaining binding [%]": 95}
{"SMILES": "COc1cnc(Nc2cccc(S(N)(=O)=O)c2)nc1N1CCN(c2ccccc2)CC1", "read-out": "binding", "concentration": "1 µM", "remaining binding [%]": 85}
{"SMILES": "COc1ncc2cc3ccccc3nc2c1C#N", "read-out": "cell-free assay", "concentration": "5 µM", "remaining binding [%]": 97}
{"SMILES": "O=C(NCCCN1CCOCC1)c1ccc(Nc2ncc(Cl)c(-c3ccc(Cl)s3)n2)cc1", "read-out": "binding", "concentration": "1 µM", "remaining binding [%]": 100}
{"SMILES": "O=C(NCCCC1CCCCC1)c1ccc(CNC(=O)c2cnn(-c3ccccc3)c2C(F)(F)F)cc1", "read-out": "cell-free assay", "concentration": "0.1 µM", "remaining binding [%]": 100}
{"SMILES": "CCN1CCN(Cc2ccc(C(=O)Nc3ccc(C)c(Oc4ccc5c(c4)CC(=O)N5)c3)cc2C(F)(F)F)CC1", "read-out": "binding", "concentration": "1 µM", "remaining binding [%]": 80}
{"SMILES": "CNC(=O)Nc1ccc2c(c1)[C@@]1(CC2)OC(=O)N(CC(=O)N(Cc2ccc(F)cc2)[C@@H](C)C(F)(F)F)C1=O", "read-out": "cell-free assay", "concentration": "1 µM", "remaining binding [%]": 100}
{"SMILES": "CN(CCCC(F)(F)F)c1nccc(-c2cnn3ncccc23)n1", "read-out": "binding", "concentration": "1 µM", "remaining binding [%]": 100}
{"SMILES": "CCCCN(CCCC)C(=O)CN1C[C@@H](c2cc(OC)c3c(c2)OCO3)[C@H](C(=O)O)[C@H]1CC(C)(C)CCC", "read-out": "cell-free assay", "concentration": "1 µM", "remaining binding [%]": 100}
{"SMILES": "Cc1cnn2ncc(-c3ccnc(N(C)C)n3)c2c1", "read-out": "binding", "concentration": "1 µM", "remaining binding [%]": 96}
{"SMILES": "O=C(Nc1c[nH]nc1C(=O)NC1CCNCC1)c1cc(F)cc(F)c1", "read-out": "binding", "concentration": "1 µM", "remaining binding [%]": 100}
{"SMILES": "C[C@@H](c1ccc(-n2cnc3c(N)ncnc32)cc1)N1CCc2nn(C)c(Cc3ccccc3)c2C1=O", "read-out": "binding", "concentration": "0.1 µM", "remaining binding [%]": 100}
{"SMILES": "O=C(c1ccc(Nc2nccc(-c3cc4ccccc4s3)n2)cc1)N1CCC(N2CCCC2)CC1", "read-out": "binding", "concentration": "1 µM", "remaining binding [%]": 100}
{"SMILES": "NS(=O)(=O)c1cc(NC(=O)Cc2ccccc2)ccc1Oc1cccc(Cl)c1", "read-out": "cell-free assay", "concentration": "1 µM", "remaining binding [%]": 100}
{"SMILES": "C[C@H]1CCN(c2nccc(-c3cnn4ncccc34)n2)C1", "read-out": "binding", "concentration": "1 µM", "remaining binding [%]": 99}
{"SMILES": "O=C(O)c1cc(-c2ccc(C3CCNCC3)cc2)c2ccc(-c3ccc(C(F)(F)F)cc3)cc2c1", "read-out": "cell-free assay", "concentration": "1 µM", "remaining binding [%]": 100}
{"SMILES": "Cc1cnc(Nc2ccc(C(=O)N3CCC(N4CCCC4)CC3)cc2)nc1-c1cc2ccccc2s1", "read-out": "binding", "concentration": "1 µM", "remaining binding [%]": 85}
